Bioassay records deposited in PubChem by several laboratories.
CHT allo act: human CHT allosteric activation; actives 0.49% (n = 310,000); CHT-expressing cells, membrane potential dye, choline EC20; hits give high values; LV-AA mutant CHT in HEK293 cells; B-score at 10 µM;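 active means initial fluorescence not abnormally high and integrated response B-score, plate-corrected, over 3 SD above library mean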
T cell modulator: T cell immune modulation candidate. 2C CD8+ T cell-vesicle binding, flow cytometry; hits give low values. actives 0.068% (n = 330,000). AID 2052. response (vesicle binding), % at 7 µM;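 active means response, share of CD8 T cells binding vesicles, and their 90th percentile fluorescence all below set limits, cut at about 80% in these data, passing the limit was not always enough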;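 further: values below 100% mean blocked vesicle binding to the CD8+ T cells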
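Assay system – 2C mouse CD8+ T cells · Also added – QL9-loaded Drosophila micro-vesicles · Timing – Cell–vesicle co-incubation 1.5 h at 37 °C, staining 20 min on ice · Signal – flow cytometry of vesicle-bound cells · Measure – percent CD8+ FL2 mean versus row control · Controls – Peptide-free naked vesicles (low) and QL9 vesicles with 0.7% DMSO vehicle (high)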
GPR7 antagonist: human neuropeptides B/W receptor 1 antagonism; P48145; actives 1.1% (n = 290,000); GPR7-expressing cells, fluorescence antagonist assay; inhibition, % at 4.4 µM; in the data active means inhibition above about 16%, passing the limit was not always enough;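 further: cells stimulated with the agonist NPW; 0% = agonist with vehicle and 100% = vehicle without agonist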
Target sequence (P48145 whole entry, looked up): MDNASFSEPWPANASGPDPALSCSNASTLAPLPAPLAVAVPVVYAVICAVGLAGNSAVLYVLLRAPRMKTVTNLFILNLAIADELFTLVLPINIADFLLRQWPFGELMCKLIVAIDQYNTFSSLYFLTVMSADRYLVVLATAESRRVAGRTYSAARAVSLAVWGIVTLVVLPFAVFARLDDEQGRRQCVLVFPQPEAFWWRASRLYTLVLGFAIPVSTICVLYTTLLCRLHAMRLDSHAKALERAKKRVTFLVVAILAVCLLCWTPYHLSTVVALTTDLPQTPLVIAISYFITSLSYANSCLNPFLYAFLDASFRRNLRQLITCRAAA
p-CIP stab down: compounds decreasing mouse p/CIP protein stability; actives 0.01% (n = 290,000); decrease of EGFP signal, % at 10 µM; F442A p/CIP-EGFP cells, EGFP fluorescence, 16 h; Q05BA5;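 active means EGFP signal decrease of at least 30% at 10 µM or well 3 SD below plate mean, unless failing retest; inactive means the rest, including hits failing retest or dose response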
CHT block: inhibits the human high affinity choline transporter; Q9GZV3; CHT-expressing cells, membrane potential dye, choline response; hits give low values; B-score at 10 µM; actives 0.86% (n = 310,000);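 active means B-score over 3 SD under the library average, and starting fluorescence ratio not unusually high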;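 further: choline stimulus applied at its EC90 after an EC20 pre-addition; B-score computed on integrated fluorescence ratio after choline addition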
Pemphigus Ab inh: human desmoglein-3 autoantibody binding inhibition | P32926 | DSG3-coupled beads, scFv-anti-DSG3-GFP binding, flow cytometry; hits give low values | actives 0.48% (n = 310,000) | binding (percent of control), % at 10 µM;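 active means binding more than 3 SD below its plate's average and above zero; inconclusive means below that plate limit but binding exactly zero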;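 further: hits lower antibody fragment binding to DSG3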
CHT activ conf: human CHT activation, confirmatory screen; shares compounds with CHT allo act; activation, % at 10 µM; CHT-expressing cells, membrane potential dye fluorescence (FDSS); % of choline EC20–EC90 response window; HEK293 expressing CHT LV-AA mutant; choline added at its EC20; actives 91% (n = 2,500); AID 504833;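 active means primary screen active, with duplicate mean activation above negative control mean plus 3 SD, cut at about 11% in these data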
HEK293 MP dye: counter-screen for CHT activators: effect in parental HEK293 cells; shares compounds with CHT allo act; membrane potential dye fluorescence (FDSS); measured after EC20 choline addition; ratio readout change at 10 µM, hits read low; actives 62% (n = 2,500);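 active means duplicate-averaged ratio beyond 3 SD from buffer wells, up or down, though filed actives are nearly all decreases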
An asterisk follows results filed as active; i = inactive; ? = inconclusive; · = no result shown. An excerpt weighted towards active compounds, which were near 2.3% of everything screened.

SMILES	CHT allo act	T cell modulator	GPR7 antagonist	p-CIP stab down	CHT block	Pemphigus Ab inh	CHT activ conf	HEK293 MP dye
O[C@@H]1CN(Cc2cccs2)[C@@H](c2ccc(Cl)cc2)C[C@H]1n1cc(-c2ccc(F)cc2)nn1	·	·	·	·	·	105	·	·
COc1ccc2occ(C(=O)c3coc4ccc(O)c(CN(C)C)c34)c2c1	7.6*	274	5	-1	i	116	32*	-36*
CCc1cccc(C)c1NC(=O)CN(C)Cc1ccc(Br)cc1	i	856	3	3	i	110	24*	i
CCN1/C(=C/c2ccc3ccccc3[n+]2CCCS(=O)(=O)[O-])C=Cc2cc(C)ccc21	i	251	2	-21	i	114	·	·
COc1ccc(-c2csc3ncnc(Nc4ccc(O)cc4)c23)cc1	i	173	2	-6	i	96	·	·
CC(C)(C)OC(=O)[C@H]1[C@H](c2ccc([N+](=O)[O-])cc2)C2(C(=O)c3ccccc3C2=O)C2c3ccccc3C=NN21 (some centres undefined)	i	154	13	1	i	88	37*	i
Cc1cccc(C)c1NC(=O)C(C)NCc1cccs1 (centres undefined)	·	·	·	·	·	101	·	·
CCOc1ccc(CN2CCN(Cc3cc4ccccc4[nH]3)CC2CCO)cc1 (centres undefined)	·	·	13	-20	·	101	·	·
O=C(CCNC(=O)N1CC(=O)Nc2ccccc21)NCc1cccc(C(F)(F)F)c1	·	·	·	·	·	97	·	·
COc1cc(/C=C2/S/C(=N/S(=O)(=O)c3ccccc3)NC2=O)c([N+](=O)[O-])cc1OC	i	307	-9	-1	i	102	·	·
CSc1nnc(-c2ccccc2N=Cc2c(C)[nH]n(-c3ccc4ccccc4c3)c2=O)c(=O)[nH]1	8.3*	340	-1	-10	i	99	24*	i
COc1ccc(NC(=O)CSc2nnc3n2CCCCC3)cc1OC	·	·	·	·	·	91	·	·
CCc1cc(=O)oc2cc(C)cc(OCC(=O)NCCCN3CCOCC3)c12	i	259	-16	3	i	·	·	·
CC(=O)N1CC[n+]2c(-c3ccc(Cl)cc3)csc21	i	412	3	-2	i	93	47*	-23*
COc1ccccc1CN1CCC(CNS(=O)(=O)c2cc(-c3cc(C)no3)ccc2OC)CC1	i	768	-2	2	i	·	·	·
Cc1ccc(S(=O)(=O)N2CCN(C(=O)c3ccc(N4CCC(C)CC4)c([N+](=O)[O-])c3)CC2)cc1	·	·	·	·	·	108	·	·
Cc1cccn2c(=O)c3cc(C(=O)NCc4ccco4)c(=N)n(CCc4ccccc4)c3nc12	i	0	-7	-7	i	94	22*	-31*
O=C(N/N=C/c1cc(Br)c(O)c(Br)c1)c1cc2c(ccc3ccccc32)o1	i	i	-30	-13	i	·	·	·
CC(C)c1ccc(S(=O)(=O)N2CCC(C(=O)N3CCN(c4cccc(Cl)c4)CC3)CC2)cc1	·	·	·	·	·	115	·	·
C=CCN1C(=O)N/C(=C/c2ccccc2OCC(=O)Nc2ccc(F)cc2)C1=O	i	412	-2	1	i	99	·	·
C[C@@H]1CN([C@@H](C)CO)C(=O)c2cc(Br)cnc2O[C@@H]1CN(C)Cc1cncnc1	·	·	·	·	·	106	·	·
O=C(N/N=C/c1ccc2cccnc2c1)c1ccco1	i	243	-7	-8	i	98	37*	i
Cc1ccc(C(=O)NC(=S)c2c(C)cc3ccccn23)cc1	·	·	·	·	·	94	·	·
CN1CCN(CCCNC(=O)Cn2ncc3c4ccccc4n(C)c3c2=O)CC1	i	261	-11	18	i	94	·	·
CC1=Nc2cccc3cccc(c23)N1C	7.4*	236	-6	-28	i	·	59*	-71*
SMILES	CHT allo act	T cell modulator	GPR7 antagonist	p-CIP stab down	CHT block	Pemphigus Ab inh	CHT activ conf	HEK293 MP dye
CC(C)(C)OC(=O)N1CCC(C(=O)Nc2ccc(C(=O)NC3CC3)cc2)CC1	·	·	·	·	·	102	·	·
Cn1c(=O)c2c(SCCN3CCOCC3)nc(C3CCCC3)nc2n(C)c1=O	7.4*	333	6	-6	i	87	42*	-30*
CCCC12CN(C(=O)c3ccc([N+](=O)[O-])cc3)CC(C)(CN(C(=O)c3ccc([N+](=O)[O-])cc3)C1)C2=O	i	i	5	0	i	104	45*	i
CCCC[C@H]1COCCS(=O)(=O)N1Cc1cccc([N+](=O)[O-])c1	6.5*	509	3	-4	i	99	13*	i
COc1ccc(OC)c2c(C)cc(C)nc12	8.8*	205	-15	2	i	106	57*	-81*
CCCC[C@@H]1C[C@H]1[C@@H](NC(=O)c1cccs1)c1ccc(Cl)cc1	i	172	5	-9	i	·	29*	i
COC(=O)c1ccccc1NC(=O)CSc1nc(NC(=O)c2ccccc2)c2c(C)c(C)oc2n1	8.4*	·	-10	-8	i	93	2	i
CCOC(=O)Cn1c2c(c(=N)c3c1CCC3)CCC2	i	213	-11	-2	i	104	23*	-48*
Cc1cc(C)n2nc(C(=O)N/N=C/c3ccc(O)cc3)nc2n1	6.5*	310	6	-8	i	99	30*	-24*
Cc1cc(C(=O)CSc2nc(N)cc(=O)[nH]2)c(C)n1CC1CCCO1 (centres undefined)	·	404	·	·	·	·	·	·
CCOC(=O)c1ccc2c(c1)n(CCCS(=O)(=O)[O-])c(/C=C/c1ccc(Cl)cc1)[n+]2CC	11*	71	-7	-9	i	107	71*	-86*
CC1(C)Cc2c(sc3ncn(N)c(=N)c23)CO1	i	759	11	-1	i	101	·	·
O=C(COC(=O)c1cccc(S(=O)(=O)N2CCOCC2)c1)NC1CCCCC1	·	·	·	·	·	100	·	·
CC1CCCc2sc3ncn(N)c(=N)c3c21 (centres undefined)	7.1*	220	-2	-4	i	100	52*	-50*
C=CCn1c(SC(C)C(=O)NCCC2=CCCCC2)nc2ccccc2c1=O (centres undefined)	i	314	-4	-14	i	100	27*	i
CCCCn1c2c(c(=N)c3ccccc31)CCC2	i	206	-9	-16	i	114	·	·
